Results pooled from the literature.
Protocols differ between the studies behind these lines.
CCKAR: Cholecystokinin receptor type A (CCKAR, Homo sapiens, UniProt P32238)
KMT5A: N-lysine methyltransferase KMT5A (KMT5A, Homo sapiens, UniProt Q9NQR1)
PRKACA: cAMP-dependent protein kinase catalytic subunit alpha (PRKACA, Bos taurus, UniProt P00517)
PRKCB: Protein kinase C beta type (PRKCB, Homo sapiens, UniProt P05771)
HTR3A: 5-hydroxytryptamine receptor 3A (HTR3A, Homo sapiens, UniProt P46098)

SMILES	target	observed	action	method	cell line	tested at	inhibition
COc1cc(NC(C)=O)c(Cl)cc1C(=O)Nc1nccs1	CCKAR	cell-free assay	–	–	–	10 µM	-9.3%
O=C(O)CCCCCCCCCCCC[C@@H]1C=CCC1	KMT5A	cell-free assay	–	–	–	10 µM	-10%
Cn1cncc1C1=CN(c2ncnc3[nH]cnc23)CCS1	Serine/threonine-protein kinase LATS1 (LATS1, Homo sapiens, UniProt O95835)	enzyme activity	inhibitor	radiometric	–	50 nM	35%
Cc1ccc(Nc2nccc(N(C)c3ccc4c(C)n(C)nc4c3)n2)cc1S(N)(=O)=O	PRKACA	enzyme activity	inhibitor	–	–	0.3 µM	-7%
COc1cc2ncnc(Nc3ccc(Oc4ccccc4)cc3C)c2cc1OC	PRKCB	enzyme activity	inhibitor	–	–	1 µM	7%
CCN1CCN(Cc2ccc(NC(=O)c3ccc(C)c(/C=C/c4cnc5[nH]ccc5c4OC)c3)cc2C(F)(F)F)CC1	Serine/threonine-protein kinase greatwall (MASTL, Homo sapiens, UniProt Q96GX5)	target engagement in cells	inhibitor	chemoproteomics	A-375	0.5 µM	0.239%
O=C1C=C2CC3(O)COc4c(ccc(O)c4O)C3=C2C=C1O (stereo not shown)	KMT5A	cell-free assay	–	–	–	10 µM	8%
CN(C)C1CCN(CC#Cc2nn(C3CCCC3)c3nc(NCc4ccccc4)ncc23)C1 (stereo not shown)	Dual specificity mitogen-activated protein kinase kinase 6 (MAP2K6, Homo sapiens, UniProt P52564)	enzyme activity	inhibitor	FRET	–	10 µM	8%
CN(C)c1ccc2nc3ccc(=[N+](C)C)cc-3sc2c1	KMT5A	cell-free assay	–	–	–	10 µM	43%
O=C(O)c1ncccc1O	Neutrophil collagenase (MMP8, Homo sapiens, UniProt P22894)	enzyme activity	inhibitor	fluorescence	–	1 mM	~50%
COc1cc(-c2cc(-c3ccc(N4CCNCC4)cc3)cnc2N)cc(OC)c1OC	Tyrosine-protein kinase ABL1 (ABL1, Homo sapiens, UniProt P00519, E255K)	enzyme activity	inhibitor	–	–	1 µM	94%
Ic1cccc2cnccc12	Nicotinamide phosphoribosyltransferase (NAMPT, Homo sapiens, UniProt P43490)	enzyme activity	inhibitor	–	–	10 µM	-2%
CCN(CC)CCNC(=O)c1c(C)[nH]c(/C=C2\C(=O)Nc3ccc(F)cc32)c1C	PRKACA	enzyme activity	inhibitor	–	–	10 µM	1%
CCCCC(CC)CNC(=N)NC(=N)NCCCCCCNC(=N)NC(=N)NCC(CC)CCCC (stereo not shown)	KMT5A	cell-free assay	–	–	–	10 µM	34%
COc1ccc(C(=O)c2coc3c2C(=O)C(=O)C(Cl)=C3)cc1	Peptide deformylase, mitochondrial (Homo sapiens, UniProt Q9HBH1)	enzyme activity	inhibitor	–	–	100 µM	≥ 100%
O=C1N=C(N2CCCCN2)S/C1=C\c1ccc(F)cc1O	CCKAR	ligand displacement	–	radioligand	–	10 µM	10%
CCCS(=O)(=O)Nc1ccc(F)c(C(=O)c2c[nH]c3ncc(-c4ccc(Cl)cc4)cc23)c1F	PRKCB	enzyme activity	inhibitor	–	–	1 µM	< 20%
O=c1c(O)cccc2c([C@H]3Oc4cc(O)cc(O)c4C[C@H]3O)cc(O)c(O)c12	KMT5A	cell-free assay	–	–	–	10 µM	3%
CCN(c1cc(C#CCN2CCOCC2)cc(C(=O)NCc2c(C)cc(C)[nH]c2=O)c1C)[C@H]1CC[C@H](N(C)CCOC)CC1	Protein arginine N-methyltransferase 6 (PRMT6, Homo sapiens, UniProt Q96LA8)	enzyme activity	inhibitor	–	–	1 µM	6%
CN(C)c1ccc(C(=C2C=CC(=[N+](C)C)C=C2)c2ccc(N(C)C)cc2)cc1	KMT5A	cell-free assay	–	–	–	10 µM	97%
COC(=O)/C=C\C(=O)Nc1cc2ccc(O)cc2oc1=O	Histone acetyltransferase p300 (EP300, Homo sapiens, UniProt Q09472)	enzyme activity	inhibitor	radiometric	–	50 µM	> 90%
O=C1c2c(O)cccc2Cc2cccc(O)c21	KMT5A	cell-free assay	–	–	–	10 µM	19%
O=C(c1ccc(F)cc1)N(Cc1ccccc1)C1CCCCC1	HTR3A	ligand displacement	–	–	–	10 µM	-1%
O=C(O)c1cc(O)c2c(c1)[C@H]([C@H]1c3cc(C(=O)O)cc(O)c3C(=O)c3c(O[C@@H]4O[C@H](CO)[C@@H](O)[C@H](O)[C@H]4O)cccc31)c1cccc(O[C@@H]3O[C@H](CO)[C@@H](O)[C@H](O)[C@H]3O)c1C2=O	KMT5A	cell-free assay	–	–	–	10 µM	23%
Oc1cccc(Nc2nc(-c3ccc(F)cc3F)cs2)c1	HTR3A	ligand displacement	–	radioligand	–	10 µM	0.9%
